≈ marks a conversion by molar mass, not a printed value.
Columns and labels:
[1] = Metabolic stability in CD-1 mouse plasma assessed as parent compound remaining at 1 ug/ml measured after 2 hrs by LC-MS/MS analysis; format: ADME, cell-free; details: at 1 µg/mL, read-out: Stability
Method in brief: (§1)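 Compound at 1 μg/mL final (from 20 μg/mL DMSO stock; 5% DMSO) incubated in K2EDTA plasma (female CD-1 mouse or human) at 37 °C with shaking. Aliquots quenched in 1:1 MeCN/MeOH with verapamil; parent and released PAS measured by high-resolution LC-MS/MS; percent parent remaining versus initial concentration at 120 min.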

[2] = AUC in CD-1 mouse plasma assessed as para-aminosalicylic acid AUC at 10 mg/kg, po administered as single dose and measured up to 5 hrs by HPLC-MS/MS analysis; format: ADME, organism-based; set-up: time < 5 hrs, dose 10 mg/kg, route po; details: in vivo
Method in brief: (§2)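 Snapshot PK: single oral gavage at 10 mg/kg in 5% dimethylacetamide:60% PEG 300:35% (5% dextrose in water) solution to female CD-1 mice (n = 2). Tail-vein blood (K2EDTA) at 0.5, 1, 3, 5 h; plasma protein-precipitated in MeCN with internal standard, prodrug and released PAS quantified by LC-MS/MS; AUC by non-compartmental analysis.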

[3] = AUC in CD-1 mouse plasma assessed as para-aminosalicylic acid AUC at 25 mg/kg, po administered as single dose and measured up to 24 hrs by LC-MS/MS analysis; format: ADME, organism-based; set-up: dose 25 mg/kg, time < 24 hrs, route po; details: in vivo
[4] = Metabolic stability in human plasma assessed as parent compound remaining at 1 ug/ml measured after 2 hrs by LC-MS/MS analysis; format: ADME, cell-free; details: at 1 µg/mL, read-out: Stability; method in brief: as §1
[5] = AUC in CD-1 mouse plasma assessed as para-aminosalicylic acid AUC at 25 mg/kg, po administered as single dose and measured up to 5 hrs by LC-MS/MS analysis; format: ADME, organism-based; set-up: dose 25 mg/kg, time < 5 hrs, route po; details: in vivo
Method in brief: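 Female CD-1 mice (n = 2) dosed once by oral gavage at 25 mg/kg in 5% dimethylacetamide:60% PEG 300:35% (5% dextrose in water). Lateral tail-vein blood into K2EDTA at 0.5, 1, 3, 5 h; plasma analysed by LC-MS/MS after MeCN precipitation with internal standard; AUC over 5 h by non-compartmental fit.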

[6] = test system: Mycobacterium tuberculosis; experiment: Antimycobacterial activity against Mycobacterium tuberculosis H37Rv assessed as inhibition of bacterial growth measured after 10 days by microbroth dilution method; format: functional; details: 240 h, time 10 day
[7] = Ratio of compound AUC to para-aminosalicylic acid AUC in CD-1 mouse; format: ADME; details: in vivo
[8] = test system: Mycobacterium tuberculosis; experiment: Antimycobacterial activity against drug susceptible Mycobacterium tuberculosis H37Rv assessed as inhibition of bacterial growth measured after 2 weeks by microbroth dilution method; format: functional; details: 336 h
Method in brief: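 Diluted 1000-fold into 96-well plates with 2-fold serial compound dilutions and incubated at 37 °C for 2 weeks. Growth scored by mirror at 1 and 2 weeks. MIC is the lowest concentration completely inhibiting growth; tested in duplicate. DMSO, isoniazid and linezolid served as controls.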

[9] = AUC in CD-1 mouse at 10 mg/kg, po administered as single dose and measured up to 5 hrs by LC-MS/MS analysis; format: ADME, organism-based; set-up: dose 10 mg/kg, time < 5 hrs, route po; details: in vivo; method in brief: as §2
[10] = AUC in CD-1 mouse at 25 mg/kg, po administered as single dose and measured up to 24 hrs by LC-MS/MS analysis; format: ADME, organism-based; set-up: dose 25 mg/kg, time < 24 hrs, route po; details: in vivo
Method in brief: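 Female CD-1 mice (n = 3) given a single oral gavage dose of 25 mg/kg as a 0.5% CMC/0.5% Tween 80 suspension. Tail-vein blood was drawn at 0.5, 1, 3, 5, 7 and 24 h into K2EDTA and plasma stored at −80 °C. Only PAS was quantified, by LC-MS/MS after MeCN precipitation.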

SMILES | remaining at 2 h, 1 ug/ml [1] | remaining at 2 h, 1 ug/ml [4] | MIC90 [6] | Ratio AUC [7] | further results
CC(C)(C)C(=O)OCOC(=O)c1ccc(N)cc1O | 0% | 15% |  |  | AUC [2]: 460 ng·h/mL; AUC [3]: 300 ng·h/mL
CC(OC(=O)c1ccc(N)cc1O)OC(=O)C(C)(C)C (centres undefined) | 0% | 0% |  |  | AUC [5]: 190 ng·h/mL
Nc1ccc(C(=O)O)c(O)c1 [AMINOSALICYLIC ACID] |  |  | 0.5 µM (≈ 0.0766 µg/mL) | 1 | AUC [2]: 380 ng·h/mL; AUC [3]: 3400 ng·h/mL; MIC90 [8]: 0.2 µM (≈ 0.0306 µg/mL)
Cc1oc(=O)oc1COC(=O)c1ccc(N)cc1O | 0% | 0% |  |  | AUC [5]: 250 ng·h/mL
COC(=O)c1ccc(N)cc1O | 84% | 94% | 64 µM (≈ 10.7 µg/mL) | 0.2 | AUC [2]: 53 ng·h/mL; AUC at 5 h [9]: 1700 ng·h/mL
CC(=O)NC[C@H]1CN(c2ccc(N3CCOCC3)c(F)c2)C(=O)O1 [LINEZOLID] |  |  |  |  | MIC90 [8]: 0.7 µM (≈ 0.236 µg/mL)
[N-]=[N+]=Nc1ccc(C(=O)O)c(O)c1 |  |  | 128 µM (≈ 22.9 µg/mL) | 430 | AUC [10]: 900000 ng·h/mL
CNc1ccc(C(=O)O)c(O)c1 |  |  | > 128 µM | 59 | AUC [10]: 130000 ng·h/mL
CC(C)OC(=O)c1ccc(N)cc1O | 94% | 93% | > 128 µM | 0.6 | AUC at 5 h [9]: 230 ng·h/mL
CC(C)OC(=O)OCOC(=O)c1ccc(N)cc1O | 0% | 0% |  |  | AUC [2]: 19 ng·h/mL
Nc1cc(O)c(C(=O)O)cc1F |  |  | 8 µM (≈ 1.37 µg/mL) | 4.9 | MIC90 [8]: 6.3 µM (≈ 1.08 µg/mL); AUC [10]: 10000 ng·h/mL
Cl.Nc1cc(O)c(C(=O)O)c(F)c1 |  |  | 64 µM | 1.2 | AUC [10]: 2400 ng·h/mL
CCOC(=O)c1cc(F)c(N)cc1O |  |  | > 128 µM | 0.02 | 
Cl.Nc1ccc(C(=O)O)c(O)c1F |  |  | 32 µM | 1.9 | AUC [10]: 4000 ng·h/mL
CCOC(=O)c1ccc(N)cc1O | 92% | 94% | 2 µM (≈ 0.362 µg/mL) | 0.1 | AUC at 5 h [9]: 44 ng·h/mL
CC(C)OC(=O)OC(C)OC(=O)c1ccc(N)cc1O (centres undefined) | 0% | 24% |  |  | AUC [2]: 190 ng·h/mL
CNc1ccc(C(=O)OC)c(O)c1 | 90% | 96% |  |  | AUC at 5 h [9]: 78 ng·h/mL

Source: ChEMBL document CHEMBL5131498, “Synthesis and biological evaluation of orally active prodrugs and analogs of para-aminosalicylic acid (PAS)” (Eur J Med Chem, 2022)
